# CCR6 antagonist: antagonists of human CCR6 receptor | CHO-K1 CCR6 PathHunter beta-arrestin, luminescence, CCL20-stimulated | inhibition, % at 20 µM | actives 0.49% (n = 340,000) | AID 493098;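 active = compounds whose inhibition of the agonist-driven luminescence signal at 20 µM reaches about 50%, limit read from the data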;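 note: cells stimulated with CCL20 at 14 nM final; plate controls were DMSO with CCL20 for no effect and DMSO without agonist for full effect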
# CXCR6 inh: inhibitors of human CXCR6 receptor; inhibition, % at 20 µM; CHO-K1 PathHunter CXCR6 beta-arrestin, luminescence; actives 0.36% (n = 360,000); AID 602244; in the data active = inhibition above about 34%, passing the limit was not always enough;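 note: antagonist mode with CXCL16 agonist at 10 nM final; 0% = 10 nM CXCL16 with DMSO and 100% = unstimulated wells without agonist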
# APJ agonist: APJ receptor agonism. P35414. CHO-K1 APJ PathHunter beta-arrestin, luminescence; 0% DMSO wells, 100% apelin. activation, % at 20 µM. actives 0.11% (n = 330,000);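 active = activation more than six SD over the plate average, tested at 20 µM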;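 note: 0% = DMSO alone and 100% = apelin-13 at 10 nM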
#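 Material: engineered CHO-K1 APJ arrestin reporter cells; amount: 1000 CHO-K1 reporter cells seeded per well; incubation: compound stimulation 90 min at 25 °C, detection 60 min; signal: luminescent beta-gal fragment complementation, chemiluminescent substrate; read-out basis: APJ agonist activity; controls: DMSO-only wells as negative, 10 nM Apelin-13 as positive control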
# APJ antag: blocks the human apelin receptor APJ; CHO-K1 APJ beta-arrestin complementation, luminescence; inhibition, % at 20 µM; actives 0.32% (n = 330,000);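 active = inhibition above about 40% at 20 µM, limit read from the data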;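 note: cells challenged with 10 nM apelin-13 agonist together with compound; plate controls were apelin-13 plus DMSO wells for no effect and DMSO wells lacking apelin-13 for full effect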
# EBI2 antag: EBI2 (human) antagonism. inhibition, % at 5 µM. EBI2 beta-arrestin recruitment, luminescence, 7a,25-OHC stimulated. actives 0.81% (n = 360,000). P32249; in the data active = inhibition above about 38%;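 note: enzyme fragment complementation signal reports receptor beta-arrestin coupling in cells; 0% = agonist plus DMSO wells and 100% = wells without agonist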
# Target sequence (P32249 whole entry, looked up, the tested form may be a part): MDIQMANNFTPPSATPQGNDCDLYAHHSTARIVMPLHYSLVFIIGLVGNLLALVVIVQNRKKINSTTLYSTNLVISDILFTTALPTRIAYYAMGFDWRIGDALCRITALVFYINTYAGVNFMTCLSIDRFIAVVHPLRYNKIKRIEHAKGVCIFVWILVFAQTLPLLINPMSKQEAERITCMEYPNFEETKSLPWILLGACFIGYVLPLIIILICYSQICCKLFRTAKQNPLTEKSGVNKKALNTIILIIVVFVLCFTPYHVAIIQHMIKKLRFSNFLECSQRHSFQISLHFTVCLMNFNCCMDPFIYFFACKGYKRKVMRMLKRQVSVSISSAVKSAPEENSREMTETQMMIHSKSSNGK
# m5-HT2A agonist: activates the mouse 5-HT2A serotonin receptor; P35363; CHO-K1 mHTR2A beta-arrestin complementation, luminescence; percent of 30 µM serotonin response; activation, % at 7.6 µM; actives 0.66% (n = 360,000); AID 624169;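 active = activation above a run cutoff, the mean activation of all tested compounds plus 3 SD, cut at about 14% in these data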;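 note: 0% = plate median of compound wells and 100% = 30 µM serotonin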
# OPRM1 ag: activates human mu opioid receptor in HTR2A counterscreen; AID 624380; U2OS OPRM1 beta-arrestin PathHunter, luminescence; DMSO 0%, DAMGO 9.3 µM 100%; shares compounds with m5-HT2A agonist; actives 5.3% (n = 2,300); activation, % at 9.3 µM;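 active = mean activation above the mean of DMSO-only wells plus 3 SD, cut at about 0.5% in these data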
# HTR2A ag conf: mouse HTR2A agonism confirmed; shares compounds with m5-HT2A agonist; CHO-K1 PathHunter beta-arrestin recruitment, luminescence; DMSO 0%, 30 µM serotonin 100%; activation, % at 7.6 µM; actives 19% (n = 2,300); AID 624381;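 active = mean activation across triplicates above the hit threshold derived in the original primary screen, cut at about 15% in these data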
# An asterisk follows results filed as active; . = not tested or not shown. Compounds with a hit are over-represented: about 2.1% of the library has one in this group of screens.
SMILES,CCR6 antagonist,CXCR6 inh,APJ agonist,APJ antag,EBI2 antag,m5-HT2A agonist,OPRM1 ag,HTR2A ag conf
CCC(C)(C)NC(=O)CN(C(=O)c1csnn1)c1ccccc1-c1ccccc1,-4,0,0,18,0,16*,-1,-4
Cc1cccc(-c2cc3c(nn2)-c2ccccc2C3=O)c1,42,26,-11,17,31,2,.,.
COc1ccc(S(=O)(=O)NCC2CCCN(C(=O)c3cccnc3C)C2)cc1 (configuration not stated),6,-1,0,-13,-4,15*,0,3
O=C(COc1ccccc1)Nc1nnc(-c2ccc(F)cc2)o1,1,8,-2,-7,-1,17*,-1,2
CN1CCN(c2ncnc3c2ncn3[C@H]2CN(Cc3ccncc3)C[C@@H](CO)O2)CC1,.,0,.,.,-6,15*,.,-6
Cc1noc(C)c1S(=O)(=O)N(C)C[C@H]1OCc2cnnn2CCCC(=O)N([C@H](C)CO)C[C@H]1C,.,-7,.,.,-5,3,.,.
CCCc1ccc(OCc2ccccc2)c2c(=O)cc(C(=O)OCC)oc12,-3,-7,1,2,7,4,.,.
C/C=C/C(=O)OCC(=O)Nc1nc2ccc(C)cc2s1,15,1,-4,18,-5,26*,-1,-4
Cn1cc(SCC(=O)Nc2ccc3c(c2)OCO3)c2ccccc21,13,-4,-1,17,0,-4,.,.
OC[C@@H]1CN(CCNc2ccccc2)C[C@H](n2cnc3c(NCc4ccncc4)ncnc32)O1,.,-7,.,.,-4,-1,.,.
Cc1cc(Cl)ccc1OCC(=O)NC1CCCC1,8,-3,-4,-8,-16,5,.,.
COc1ccc(CCNC(=O)c2ccc(N(C)S(=O)(=O)c3ccc(C)cc3)cc2)cc1,27,-1,-3,-8,17,-4,.,.
CNC(=O)COc1coc(CN2CCN(c3ccc(OC)cc3)CC2)cc1=O,-7,-1,-1,-21,15,6,.,.
CCOc1cc(N2CCOCC2)c(OCC)cc1NC(=O)CSc1nnc(N)s1,-1,-1,-3,-2,-21,3,.,.
Cc1ccc(-c2cc(C(=O)NCCN3CCOCC3)c3ccccc3n2)o1,10,-1,-7,6,-17,-5,.,.
Cc1ccc(N(CC(=O)NC2CCCC2)C(=O)c2c(C)noc2C)cc1C,0,0,-7,-1,16,15*,0,-1
CC1CCCC(C)N1C(=O)COC(=O)CSc1ccc(C(N)=O)cc1[N+](=O)[O-] (configuration not stated),8,-1,-5,25,5,16*,-1,-3
Fc1ccc(CN2CCN(c3ncccn3)CC2)cc1,-3,2,-4,-10,-9,23*,1.3*,142*
Cc1ccc(C(=O)NCC(=O)N2CCCCCC2)cc1,0,8,1,7,1,-2,.,.
CC(=O)Nc1ccc(S(=O)(=O)N2c3ccccc3NC(=O)CC2C)c(Cl)c1 (configuration not stated),6,0,2,-6,-2,17*,0,-1
Cc1nnc(N2CCC(C(=O)N3CCCCCC3)CC2)c2nn(-c3ccc(Cl)cc3)c(C)c12,13,7,-9,13,17,5,.,.
O=C(c1ccc(NC2=NC3CS(=O)(=O)CC3S2)cc1)N1CCN(c2ccccc2F)CC1 (configuration not stated),4,-8,-4,8,-9,24*,-1,-4
CCc1cccc(CC)c1NC(=O)COC(=O)C1(C)CC1(Cl)Cl (configuration not stated),20,4,-1,15,4,17*,-1,-4
Cc1cccc(N(CC(=O)NC2CCCC2)C(=O)c2c(C)noc2C)c1,-3,-4,-1,-1,2,2,.,.

# Screens deposited in PubChem BioAssay by several laboratories.
